Results reported in publication PMC6133080 (European Journal of Drug Metabolism and Pharmacokinetics, 2018).
Where two headings read alike, the source gives them in different places.

Tests used:
[1] = Ketoconazole study: safety and tolerability; assay type: in vivo, human; details: for Subjects with abdominal pain upper / Subjects with any AE (s) / Subjects with back pain / Subjects with dizziness / Subjects with dry mouth / Subjects with excoriation / Subjects with fatigue / Subjects with headache / Subjects with nasopharyngitis / Subjects with ocular hyperemia / Subjects with puncture site induration / Subjects with puncture site pain: nintedanib 50 mg single dose, ketoconazole 400 mg once daily for 3 days
How it was run: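 Healthy subjects in an open-label 2-way crossover with randomized sequences. The pilot period had 8 subjects and the main period 26 further subjects. Nintedanib 50 mg was given alone and after ketoconazole 400 mg once daily for 3 days (1 h after the last dose in the pilot), with ≥14 days between nintedanib doses. AEs from one drug intake to the next, washout included, were assigned to that treatment period (nintedanib, ketoconazole, or both). Labs, vital signs, 12-lead ECG and physical exam were also recorded.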

esterases = details: in vitro; cited from earlier work
p-glycoprotein (P-gp) = details: cited from earlier work
[2] = assay type: in vivo, human
[3] = cited from earlier work
[4] = assay type: in vivo, human; remark: listed apart in the source
How it was run: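 Open-label, fixed-sequence, two-period study in 26 healthy subjects. A single oral 150 mg dose was given alone, then the morning after the last of 7 daily oral 600 mg co-drug doses. Doses were ≥14 days apart. Plasma sampled pre-dose to 72 h and assayed by LC-MS/MS. Cmax observed; AUC by linear-up/log-down trapezoidal rule; log values analysed by ANOVA (treatment fixed, subject random), giving geometric mean ratios with 90% CIs.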

[5] = Rifampicin study: safety and tolerability; assay type: in vivo, human; details: for Subjects with any AE (s) / Subjects with chromaturia / Subjects with cough / Subjects with dermatitis contact / Subjects with diarrhea / Subjects with dizziness / Subjects with dysphagia / Subjects with eye pain / Subjects with fatigue / Subjects with feces discolored / Subjects with feeling hot / Subjects with flatulence / Subjects with headache / Subjects with influenza / Subjects with laceration / Subjects with nausea / Subjects with night sweats / Subjects with oropharyngeal pain / Subjects with pollakiuria / Subjects with rhinitis / Subjects with vessel puncture site paresthesia: nintedanib 150 mg single dose, rifampicin 600 mg once daily for 7 days
How it was run: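 26 healthy subjects in an open-label, two-period, fixed-sequence design. A single oral nintedanib 150 mg dose was given alone, then again the morning after the last oral rifampicin 600 mg once-daily dose (7 days), with ≥14 days between nintedanib doses. AEs within 72 h of each nintedanib dose were assigned to that period. AEs later than 72 h after nintedanib alone and before rifampicin started were counted as washout. Labs, vital signs, 12-lead ECG and physical exam were also assessed.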

CYP = details: in vitro; cited from earlier work
[6] = single dose of nintedanib alone and with ketoconazole
[7] = co-administration with ketoconazole
[8] = test nintedanib 50 mg + ketoconazole 400 mg vs reference nintedanib 50 mg
[9] = co-administration with rifampicin
[10] = test nintedanib 150 mg + rifampicin 600 mg vs reference nintedanib 150 mg
[11] = single dose of nintedanib alone and with rifampicin

CC(=O)N1CCN(c2ccc(OCC3COC(Cn4ccnc4)(c4ccc(Cl)cc4Cl)O3)cc2)CC1 (centres unmarked) [Ketoconazole]
Subjects with abdominal pain upper [1]: 1 (2.9) n (%) | Subjects with any AE (s) [1]: 3 (8.8) n (%) | Subjects with back pain [1]: 0 n (%) | Subjects with dizziness [1]: 0 n (%) | Subjects with dry mouth [1]: 1 (2.9) n (%) | Subjects with excoriation [1]: 0 n (%) | Subjects with fatigue [1]: 0 n (%) | Subjects with headache [1]: 2 (5.9) n (%) | Subjects with nasopharyngitis [1]: 0 n (%) | Subjects with ocular hyperemia [1]: 0 n (%) | Subjects with puncture site induration [1]: 0 n (%) | Subjects with puncture site pain [1]: 0 n (%)

COC(=O)c1ccc2c(c1)NC(=O)/C2=C(\Nc1ccc(N(C)C(=O)CN2CCN(C)CC2)cc1)c1ccccc1 [Nintedanib]
Share of ester cleavage (esterases): about 25% | Subjects with abdominal pain upper [1]: 0 n (%) | Subjects with any AE (s) [1]: 8 (25.8) n (%) | Subjects with back pain [1]: 0 n (%) | Subjects with dizziness [1]: 1 (3.2) n (%) | Subjects with dry mouth [1]: 0 n (%) | Subjects with excoriation [1]: 0 n (%) | Subjects with fatigue [1]: 1 (3.2) n (%) | Subjects with headache [1]: 5 (16.1) n (%) | Subjects with nasopharyngitis [1]: 2 (6.5) n (%) | Subjects with ocular hyperemia [1]: 1 (3.2) n (%) | Subjects with puncture site induration [1]: 0 n (%) | Subjects with puncture site pain [1]: 0 n (%) | Serious AEs [1, 6]: No serious AEs | Tolerability [1, 6]: well tolerated | Substrate for p-glycoprotein (P-gp) (p-glycoprotein (P-gp)): substrate | Effect on tmax and t½ of nintedanib ([2]; co-administration of ketoconazole): unaffected | Increase in exposure to nintedanib based on AUC [2, 7]: about 1.6 fold | Increase in exposure to nintedanib based on Cmax [2, 7]: ~1.7 fold | Tmax ([2]; human, plasma, oral): 3 h | half-life ([2]; human, plasma, oral): 15.6 h | AUC(0-inf) ([2]; human, plasma, po, 50 mg): 38.6 ng·h/mL | AUC(0-t) ([2]; human, plasma, po, 50 mg): 35.7 ng·h/mL | Cmax ([2]; human, plasma, po, 50 mg): 4.19 ng/mL | half-life ([2]; human, plasma, po, 50 mg): 18.1 h | Exposure to nintedanib (AUC0–∞, Cmax, AUC0–tz) higher when co-administered with ketoconazole than alone ([2]; nintedanib 50 mg, ketoconazole 400 mg once daily for 3 days): 1.6–1.7 fold | Relative bioavailability, GMR (90% CI) of AUC0–tz [2, 8]: 168.1 (155.3–182.0) % | Relative bioavailability, GMR (90% CI) of AUC0–∞ [2, 8]: 160.5 (148.2–173.7) % | Relative bioavailability, GMR (90% CI) of Cmax [2, 8]: 179.6 (157.6–204.8) % | Terminal half-life [3]: 10 to 15 h | Volume of distribution ([3]; geometric mean): 1050 L | Percentage absorbed ([3]; nintedanib 100 mg in healthy volunteers, estimated): 23% | Absolute bioavailability ([3]; nintedanib 100 mg in healthy volunteers): approximately 5% | Time to maximum plasma concentration ([3]; oral administration): 2 to 4 h | Time to steady state ([3]; oral dosing): ≤ 7 days | Effect on tmax and t½ of nintedanib ([4]; co-administration of rifampicin): unaffected | Reduction of exposure to nintedanib based on AUC [4, 9]: about 50% | Reduction of exposure to nintedanib based on Cmax [4, 9]: ~60% | Tmax ([4]; human, plasma, oral): 4 h | half-life ([4]; human, plasma, oral): 23.4 h | AUC(0-inf) ([4]; human, plasma, po, 150 mg): 183 ng·h/mL | AUC(0-t) ([4]; human, plasma, po, 150 mg): 173 ng·h/mL | Cmax ([4]; human, plasma, po, 150 mg): 22.1 ng/mL | half-life ([4]; human, plasma, po, 150 mg): 22.5 h | Relative bioavailability, GMR (90% CI) of AUC0–tz [4, 10]: 50.0 (46.9–53.3) % | Relative bioavailability, GMR (90% CI) of AUC0–∞ [4, 10]: 50.1 (47.2–53.3) % | Relative bioavailability, GMR (90% CI) of Cmax [4, 10]: 59.8 (53.8–66.4) % | Subjects with any AE (s) [5]: 5 (19.2) n (%) | Subjects with chromaturia [5]: 0 n (%) | Subjects with cough [5]: 0 n (%) | Subjects with dermatitis contact [5]: 0 n (%) | Subjects with diarrhea [5]: 5 (19.2) n (%) | Subjects with dizziness [5]: 0 n (%) | Subjects with dysphagia [5]: 0 n (%) | Subjects with eye pain [5]: 0 n (%) | Subjects with fatigue [5]: 0 n (%) | Subjects with feces discolored [5]: 0 n (%) | Subjects with feeling hot [5]: 0 n (%) | Subjects with flatulence [5]: 0 n (%) | Subjects with headache [5]: 1 (3.8) n (%) | Subjects with influenza [5]: 0 n (%) | Subjects with laceration [5]: 0 n (%) | Subjects with nausea [5]: 0 n (%) | Subjects with night sweats [5]: 0 n (%) | Subjects with oropharyngeal pain [5]: 0 n (%) | Subjects with pollakiuria [5]: 0 n (%) | Subjects with rhinitis [5]: 0 n (%) | Subjects with vessel puncture site paresthesia [5]: 0 n (%) | Serious AEs [5, 11]: No serious AEs | Tolerability [5, 11]: well tolerated | Share of CYP-dependent metabolism (CYP): about 5%

CO[C@H]1/C=C/O[C@@]2(C)Oc3c(C)c(O)c4c(O)c(c(/C=N/N5CCN(C)CC5)c(O)c4c3C2=O)NC(=O)/C(C)=C\C=C\[C@H](C)[C@H](O)[C@@H](C)[C@@H](O)[C@@H](C)[C@H](OC(C)=O)[C@@H]1C [Rifampicin]
Subjects with any AE (s) [5]: 25 (100) n (%) | Subjects with chromaturia [5]: 25 (100) n (%) | Subjects with cough [5]: 1 (4.0) n (%) | Subjects with dermatitis contact [5]: 0 n (%) | Subjects with diarrhea [5]: 1 (4.0) n (%) | Subjects with dizziness [5]: 2 (8.0) n (%) | Subjects with dysphagia [5]: 1 (4.0) n (%) | Subjects with eye pain [5]: 1 (4.0) n (%) | Subjects with fatigue [5]: 2 (8.0) n (%) | Subjects with feces discolored [5]: 3 (12.0) n (%) | Subjects with feeling hot [5]: 1 (4.0) n (%) | Subjects with flatulence [5]: 2 (8.0) n (%) | Subjects with headache [5]: 5 (20.0) n (%) | Subjects with influenza [5]: 0 n (%) | Subjects with laceration [5]: 1 (4.0) n (%) | Subjects with nausea [5]: 1 (4.0) n (%) | Subjects with night sweats [5]: 1 (4.0) n (%) | Subjects with oropharyngeal pain [5]: 0 n (%) | Subjects with pollakiuria [5]: 1 (4.0) n (%) | Subjects with rhinitis [5]: 1 (4.0) n (%) | Subjects with vessel puncture site paresthesia [5]: 0 n (%)
